From publication PMC7355085 (ACS chemical neuroscience, 2016)
Like-named read-outs stand apart in the source and are kept apart here.

Columns and labels:
CDK5/p25 = CDK5/p25 (Homo sapiens, UniProt Q00535); assay: ADP-Glo kinase luminescent assay, CDK5/p25 inhibition; format: biochemical
GSK3β [1] = molecular target: T1, GSK3β (Homo sapiens, UniProt P49841); format: biochemical
SH-SY5Y cells [2] = assay: Neuroprotection against Aβ42-induced cytotoxicity, cell viability assay; format: cell-based, human; details: 1 112 μM; combinations with LiCl 10 mM or TDZD-8 10 μM; 10 μM Aβ42, 72 h
GSK3β [3] = molecular target: T1, GSK3β; assay: Promiscuous aggregation assay: GSK3β inhibition with Triton X-100; format: biochemical
other 18 kinases = assay: Kinase selectivity panel; format: biochemical; details: 224 μM; p > 0.05
AKT1 = AKT1 (Homo sapiens, UniProt P31749); assay: Kinase selectivity panel; format: biochemical; details: read-out: Inhibition against AKT1
CK2 = CK2 (Homo sapiens, UniProt P68400); assay: Kinase selectivity panel; format: biochemical; details: read-out: Inhibition against CK2
SH-SY5Y cells [4] = assay: Cell viability / cytotoxicity assessment in SH-SY5Y cells; format: cell-based, human
GSK3β [5] = molecular target: T1, GSK3β; assay: GSK3β enzyme kinetics; format: biochemical; details: noncompetitive inhibition with respect to ATP, GS2 constant at 17 μM, varying ATP
How it was run: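 Substrate GS2 held at 17 μM while ATP and test compound concentrations were varied. Vehicle was 5% DMSO. Quadruplicates from each of two independent experiments; means ± SEM.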

PKC = PKC (Homo sapiens, UniProt P17252); assay: Kinase selectivity panel; format: biochemical; details: read-out: Inhibition against PKC
SH-SY5Y cells [6] = assay: Morphological changes of SH-SY5Y cells; format: cell-based, human
How it was run: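 SH-SY5Y cultures (37 °C, humidified, 5% CO2) were examined by microscopy after 72 h. Conditions were 0.2% DMSO vehicle control, 10 μM Aβ42 alone, or test compound pretreatment followed by 10 μM Aβ42. Read-out was differentiation state and neurite extension or retraction.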

SH-SY5Y cells [7] = assay: Aβ42-induced tau phosphorylation in SH-SY5Y cells; format: cell-based, human
How it was run: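 SH-SY5Y cells were seeded at 3 × 10^5 cells/mL in DMEM/F12 with 1% FBS. […] Lysates in pyrophosphate buffer pH 7.4, 10 μg/lane, 10% SDS-PAGE, PVDF; primary antibodies 2 h at room temperature; β-actin loading control.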

T1 sequence (P49841 whole entry): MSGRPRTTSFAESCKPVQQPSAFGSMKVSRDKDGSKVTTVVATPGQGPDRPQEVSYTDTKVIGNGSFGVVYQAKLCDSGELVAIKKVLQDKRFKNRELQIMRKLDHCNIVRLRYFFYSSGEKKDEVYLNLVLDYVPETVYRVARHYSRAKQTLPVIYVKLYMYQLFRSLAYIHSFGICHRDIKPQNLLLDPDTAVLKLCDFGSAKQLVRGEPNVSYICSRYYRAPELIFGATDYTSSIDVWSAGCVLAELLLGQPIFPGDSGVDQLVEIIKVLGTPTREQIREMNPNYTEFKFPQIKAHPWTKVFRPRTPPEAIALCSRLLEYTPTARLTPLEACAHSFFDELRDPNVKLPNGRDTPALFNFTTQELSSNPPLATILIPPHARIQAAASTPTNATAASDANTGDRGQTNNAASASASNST
Chain of CDK5/p25 (Q00535 whole entry): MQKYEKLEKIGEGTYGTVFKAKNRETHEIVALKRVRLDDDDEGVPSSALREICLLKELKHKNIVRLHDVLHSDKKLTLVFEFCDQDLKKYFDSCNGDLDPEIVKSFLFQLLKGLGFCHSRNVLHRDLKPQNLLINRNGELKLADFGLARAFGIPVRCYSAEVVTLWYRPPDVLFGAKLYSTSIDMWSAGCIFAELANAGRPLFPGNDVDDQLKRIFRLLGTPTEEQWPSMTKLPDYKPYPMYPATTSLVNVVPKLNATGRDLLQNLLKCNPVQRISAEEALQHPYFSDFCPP
Chain of CDK5/p25 (Q15078 99-307 partner limits assumed): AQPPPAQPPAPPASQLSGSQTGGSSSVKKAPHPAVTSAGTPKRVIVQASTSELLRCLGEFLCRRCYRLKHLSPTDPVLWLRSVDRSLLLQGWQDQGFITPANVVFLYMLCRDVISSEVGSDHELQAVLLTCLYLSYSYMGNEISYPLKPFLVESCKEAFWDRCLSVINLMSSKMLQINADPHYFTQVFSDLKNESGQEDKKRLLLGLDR
Chain of CK2 (P68400 whole entry): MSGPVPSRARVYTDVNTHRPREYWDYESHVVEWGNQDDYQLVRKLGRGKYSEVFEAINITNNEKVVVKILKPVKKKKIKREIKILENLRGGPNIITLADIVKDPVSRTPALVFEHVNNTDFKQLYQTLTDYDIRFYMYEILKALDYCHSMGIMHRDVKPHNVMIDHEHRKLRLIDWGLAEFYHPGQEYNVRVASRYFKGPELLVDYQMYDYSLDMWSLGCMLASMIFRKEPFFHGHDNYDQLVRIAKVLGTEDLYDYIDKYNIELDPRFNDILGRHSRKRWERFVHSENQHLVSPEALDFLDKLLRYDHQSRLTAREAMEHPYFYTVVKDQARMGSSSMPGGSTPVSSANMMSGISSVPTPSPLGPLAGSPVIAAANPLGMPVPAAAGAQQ
Chain of AKT1 (P31749 whole entry): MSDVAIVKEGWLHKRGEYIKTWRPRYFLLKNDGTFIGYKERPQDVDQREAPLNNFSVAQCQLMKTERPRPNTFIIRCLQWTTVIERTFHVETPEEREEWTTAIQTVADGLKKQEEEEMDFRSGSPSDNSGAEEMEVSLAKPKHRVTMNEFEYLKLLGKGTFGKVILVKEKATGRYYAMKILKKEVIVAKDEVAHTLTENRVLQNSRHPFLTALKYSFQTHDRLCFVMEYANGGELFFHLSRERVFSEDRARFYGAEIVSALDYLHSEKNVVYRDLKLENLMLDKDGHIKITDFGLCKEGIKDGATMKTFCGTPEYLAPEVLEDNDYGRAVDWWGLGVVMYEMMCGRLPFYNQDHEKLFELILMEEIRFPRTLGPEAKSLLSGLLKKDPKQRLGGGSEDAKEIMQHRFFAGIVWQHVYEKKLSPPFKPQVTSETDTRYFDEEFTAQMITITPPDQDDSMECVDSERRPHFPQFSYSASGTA

For 3’-methoxymaysin [Compound 2], the IC50 (CDK5/p25; read-out: IC50, CDK5/p25) was > 15000 µM and the IC50 (GSK3β [1]; read-out: IC50, GSK3β inhibition, 25 μM ATP, 1 h, room temperature) was 288 µM.

O=c1cc(-c2ccc(O)c(O)c2)oc2cc(O)c([C@@H]3O[C@H](CO)[C@@H](O)[C@H](O)[C@H]3O)c(O)c12 [Compound 1, isoorientin] was tested, and the “Neuroprotection against cell viability loss, single concentration” value (SH-SY5Y cells [2]) was “neuroprotection against cell viability loss”, the IC50 (GSK3β [3]) was 192 µM and the “Inhibition of other 18 kinases of the panel” value (other 18 kinases) was “did not significantly inhibit”. The inhibition at 224 µM (AKT1) was ~30%, the inhibition at 224 µM (CK2) was ~30% and the IC50 (CDK5/p25) was > 15000 µM. The “Dose up to which no cytotoxicity to SH-SY5Y cells was noted” value (SH-SY5Y cells [4]; 72 h) was > 896 µM, the “Effect on cell proliferation” value (SH-SY5Y cells [4]; 72 h, without Aβ42) was “slightly stimulated cell proliferation” and the Ki (GSK3β [5]) was 210 ± 22 µM. The inhibition at 224 µM (PKC) was ~30%, the “Decrease of GSK3β kinase activity” value (GSK3β [1]; 224 μM, compared to control (100% kinase activity), p < 0.0001) was 52.4% and the Cell morphology (SH-SY5Y cells [6]; pretreatment of 28 μM 1 followed by 10 μM Aβ42, 72 h) was “Partial differentiated cells with extended neurites”. The Cell morphology (SH-SY5Y cells [6]; pretreatment of 448 μM 1 followed by 10 μM Aβ42, 72 h) was “Protected differentiated cells with extended axons and dendrites” and the “Levels of GSK3β pS9 and total GSK3β” value (SH-SY5Y cells [7]; co-incubation of 1 with 10 μM Aβ42, 72 h, compared to untreated cells, p > 0.05) was “No significant change”.

O=c1cc(-c2ccc(O)c(O)c2)oc2cc(O)cc(O)c12 [luteolin] was tested, and the IC50 (GSK3β [3]; IC50, GSK3β, with 0.01% Triton, with 0.01% Triton X-100) was 32 µM and the IC50 (GSK3β [3]; IC50, GSK3β, without Triton, before addition of Triton X-100) was 2 µM.

For β-Amyloid fragment peptide 1–42 [Aβ42], the “Inhibition of cell growth” value (SH-SY5Y cells [4]; 10 μM Aβ42) was “about 50%”, the Cell morphology (SH-SY5Y cells [6]; 10 μM Aβ42 treatment, 72 h) was “Impaired and nondifferentiated cells with retracted neurites” and the “Increase of tau phosphorylation at pS199/pS202 relative to untreated cells” value (SH-SY5Y cells [7]; 10 μM Aβ42, 72 h) was “approximately 3.5 fold”. For the same compound, the “Increase of tau phosphorylation at pS396 relative to untreated cells” value (SH-SY5Y cells [7]; 10 μM Aβ42, 72 h) was ~2.3 fold.
